The values below come from ChEMBL document CHEMBL4130442, “Design, synthesis and structure-activity relationship studies of a focused library of pyrimidine moiety with anti-proliferative and anti-metastasis activities in triple negative breast cancer” (Eur J Med Chem, 2017).

Common to all, as to format: functional, cell-based
Test [1] concerns MDA-MB-231. In words: Antiproliferative activity against human MDA-MB-231 cells incubated for 24 hrs by MTT assay. The conditions noted are these: MDA-MB-231, 24 h. In short, it runs like this:
(§1)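 MDA-MB-231 cells grown in DMEM with 10% FBS under 5% CO2 were seeded at 5×10^4 cells/ml. After 24 h, a concentration series was added for 24, 48 or 72 h and viability was read by MTT. IC50 is mean ± SD of triplicates.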
(Tetrazolium assays rely on reduction of a dye to a coloured formazan, in cell work by metabolically active cells.)

In test [2] the test system is MDA-MB-231. In words: Antiproliferative activity against human MDA-MB-231 cells incubated for 48 hrs by MTT assay. Particulars: MDA-MB-231, 48 h. A digest of the protocol: as §1
In test [3] the test system is MDA-MB-231. In words: Antiproliferative activity against human MDA-MB-231 cells incubated for 72 hrs by MTT assay. Particulars: MDA-MB-231, 72 h. In short, it runs like this:
as §1

On to `O=C(Nc1ccc(C(F)(F)F)cc1)N1CCN(c2nccc(NCc3ccccc3)n2)CC1`, for which the IC50 – broadly, the concentration that inhibits the measured activity by half – in the test with MDA-MB-231 [1] was 2.45 µM.
`O=S(=O)(c1ccccc1)N1CCN(c2nccc(Oc3cc(Cl)cc(Cl)c3)n2)CC1` yielded an IC50 in the test with MDA-MB-231 [1] above 50 µM.
Consider `COc1cccc(Nc2ccnc(N3CCN(C(=O)Nc4ccccc4Cl)CC3)n2)c1`, for which half-maximal inhibition in the test with MDA-MB-231 [1] (IC50) was put at 5.26 µM.
Same read-out and setting: then `CN1CCN(CC(=O)N2CCN(c3nccc(Oc4cc(Cl)cc(Cl)c4)n3)CC2)CC1`, with 24.7 µM; and `O=C([C@H]1Cc2ccccc2N1)N1CCN(c2nccc(Oc3cc(Cl)cc(Cl)c3)n2)CC1`, with above 50 µM; and `O=C(c1cccc(O)c1)N1CCN(c2nccc(Oc3cc(Cl)cc(Cl)c3)n2)CC1`, with 18.4 µM.
`O=S(=O)(c1cccnc1)N1CCN(c2nccc(Oc3cc(Cl)cc(Cl)c3)n2)CC1` yielded an IC50 in the test with MDA-MB-231 [1] of 24.8 µM.
On the same count and under the same terms, under `O=C(c1ccc(Cl)cc1Cl)N1CCN(c2nccc(NCc3ccccc3)n2)CC1` stands 9.79 µM; under `O=S(=O)(c1ccc(F)cc1)N1CCN(c2nccc(Oc3cc(Cl)cc(Cl)c3)n2)CC1`, above 50 µM; under `O=C(c1ccc[nH]1)N1CCN(c2nccc(Oc3cc(Cl)cc(Cl)c3)n2)CC1`, 35.2 µM.
On to `O=C(c1ccc(C(F)(F)F)cc1)N1CCN(c2nccc(Oc3cc(Cl)cc(Cl)c3)n2)CC1`, for which the IC50 in the test with MDA-MB-231 [1] is 12.5 µM. Compared with the last compound, the IC50 is about 2.8-fold lower.
In turn, `CC(=O)Nc1ccc(C(=O)N2CCN(c3nccc(Oc4cc(Cl)cc(Cl)c4)n3)CC2)cc1` had an IC50 with MDA-MB-231 [1] above 50 µM.
`O=C(c1cc(Cl)ccn1)N1CCN(c2nccc(Oc3cc(Cl)cc(Cl)c3)n2)CC1`: the midpoint of inhibition with MDA-MB-231 [1], the IC50, lay at 16.7 µM.
Take `COc1ccc(NC(=O)N2CCN(c3nccc(Oc4cc(Cl)cc(Cl)c4)n3)CC2)cc1`: the IC50 in the test with MDA-MB-231 [1] was found to be 16.4 µM.
For `COc1ccc(S(=O)(=O)N2CCN(c3nccc(Oc4cc(Cl)cc(Cl)c4)n3)CC2)cc1`, in the test with MDA-MB-231 [1], the IC50 worked out at 46.8 µM.
On the same count and under the same terms, under `O=C(c1ccccc1F)N1CCN(c2nccc(Oc3cc(Cl)cc(Cl)c3)n2)CC1` stands above 50 µM; under `O=C(c1ccc2ncccc2c1)N1CCN(c2nccc(Oc3cc(Cl)cc(Cl)c3)n2)CC1`, above 50 µM.
For the compound `O=C(Nc1cc(C(F)(F)F)cc(C(F)(F)F)c1)N1CCN(c2nccc(Oc3cc(Cl)cc(Cl)c3)n2)CC1`, half-maximal inhibition in the test with MDA-MB-231 [1] (IC50) required 6.74 µM.
For the compound `COc1cccc(Nc2cc(N3CCN(C(=O)c4ccc(Cl)cc4Cl)CC3)ncn2)c1`, the IC50 with MDA-MB-231 [1] was found to be 7.23 µM.
On to `COc1ccccc1S(=O)(=O)N1CCN(c2nccc(Oc3cc(Cl)cc(Cl)c3)n2)CC1`, for which, in the test with MDA-MB-231 [1], the midpoint of inhibition, the IC50, lay at 16.8 µM. This IC50 is about 2.3-fold higher than that of the compound before.
In the test on MDA-MB-231 [1], `COc1cccc(Nc2ccnc(N3CCN(C(=O)Nc4ccc(C(F)(F)F)cc4)CC3)n2)c1` came in with an IC50 of 1.24 µM.
Take `O=C(Nc1ccccc1Cl)N1CCN(c2nccc(Oc3cc(Cl)cc(Cl)c3)n2)CC1`: the IC50 in the test on MDA-MB-231 [1] is 11 µM.
Same read-out and setting: then `CC(C)(C)c1ccc(S(=O)(=O)N2CCN(c3nccc(Oc4cc(Cl)cc(Cl)c4)n3)CC2)cc1`, with above 50 µM; and `O=C(Nc1ccc2ccccc2c1)N1CCN(c2nccc(Oc3cc(Cl)cc(Cl)c3)n2)CC1`, with 46.8 µM.
Still for that read-out and setting: under `Cc1ccc(NC(=O)N2CCN(c3nccc(Oc4cc(Cl)cc(Cl)c4)n3)CC2)cc1` stands 11.6 µM.
On to `CC(C)(C(=O)N1CCN(c2nccc(Oc3cc(Cl)cc(Cl)c3)n2)CC1)c1cc(C(F)(F)F)cc(C(F)(F)F)c1`, for which the IC50 with MDA-MB-231 [1] is above 50 µM.
Compound `O=C(Nc1ccc(C(F)(F)F)cc1)N1CCN(c2nccc(Oc3cc(Cl)cc(Cl)c3)n2)CC1` gave an IC50 with MDA-MB-231 [1] of 1.54 µM.
Take `O=C(c1cccc(Cl)c1)N1CCN(c2nccc(Oc3cc(Cl)cc(Cl)c3)n2)CC1`: the IC50 in the test with MDA-MB-231 [1] was 37.8 µM.
On the same count and under the same terms, under `O=C1CC[C@@H](C(=O)N2CCN(c3nccc(Oc4cc(Cl)cc(Cl)c4)n3)CC2)N1` stands above 50 µM; under `O=C(c1cccc(C(F)(F)F)c1)N1CCN(c2nccc(Oc3cc(Cl)cc(Cl)c3)n2)CC1`, 17.9 µM.
Turning to `C#Cc1cccc(Nc2ncnc3cc(OCCOC)c(OCCOC)cc23)c1` [ERLOTINIB], the IC50 was 55.5 µM with MDA-MB-231 [1], 33.5 µM with MDA-MB-231 [2] and 30.1 µM with MDA-MB-231 [3].
`COc1cccc(Nc2ccnc(N3CCN(C(=O)c4ccc(Cl)cc4Cl)CC3)n2)c1`: in the test with MDA-MB-231 [1], inhibition was half-maximal at 11.3 µM (IC50). In other words, the double-digit micromolar range.
`O=C(Nc1ccccc1Cl)N1CCN(c2nccc(NCc3ccccc3)n2)CC1`: the IC50 in the test on MDA-MB-231 [1] was 1.59 µM.
On to `Cc1cnc(C(=O)N2CCN(c3nccc(Oc4cc(Cl)cc(Cl)c4)n3)CC2)cn1`, for which half-maximal inhibition in the test on MDA-MB-231 [1] (IC50) required 34.8 µM. Compared with the last compound, the IC50 is about 22-fold higher.
Still for that read-out and setting: then `O=C(CN1CCOCC1)N1CCN(c2nccc(Oc3cc(Cl)cc(Cl)c3)n2)CC1`, with 37.6 µM; and `O=C(Nc1cccc(Cl)c1)N1CCN(c2nccc(Oc3cc(Cl)cc(Cl)c3)n2)CC1`, with 7.9 µM.
As for `Cc1cccc(C(=O)N2CCN(c3nccc(Oc4cc(Cl)cc(Cl)c4)n3)CC2)c1`, in the test on MDA-MB-231 [1], the IC50 is above 50 µM.
For the compound `O=C(c1ccc(Cl)cc1Cl)N1CCN(c2nccc(Oc3cc(Cl)cc(Cl)c3)n2)CC1`, the IC50 with MDA-MB-231 [1] is 11.8 µM. In other words, the double-digit micromolar range.
In the case of `O=C(c1ccc2c(c1)OCO2)N1CCN(c2nccc(Oc3cc(Cl)cc(Cl)c3)n2)CC1`, the IC50 with MDA-MB-231 [1] was above 50 µM.
In the case of `COc1cccc(Nc2cc(N3CCN(C(=O)Nc4ccccc4Cl)CC3)ncn2)c1`, the IC50 with MDA-MB-231 [1] was determined as 2.8 µM.
Same read-out and setting: under `N#Cc1ccc(S(=O)(=O)N2CCN(c3nccc(Oc4cc(Cl)cc(Cl)c4)n3)CC2)cc1` stands 24.8 µM.
